The nature of experiment [1]: Dose required for 50 percent inhibition of lecithin cholesterol acyl transferase in vitro in rats at 30 uM; No effect.
The target of experiment [2] is T1, Sterol O-acyltransferase 1 (Rattus norvegicus, UniProt O70536).
T1 sequence (O70536 whole entry): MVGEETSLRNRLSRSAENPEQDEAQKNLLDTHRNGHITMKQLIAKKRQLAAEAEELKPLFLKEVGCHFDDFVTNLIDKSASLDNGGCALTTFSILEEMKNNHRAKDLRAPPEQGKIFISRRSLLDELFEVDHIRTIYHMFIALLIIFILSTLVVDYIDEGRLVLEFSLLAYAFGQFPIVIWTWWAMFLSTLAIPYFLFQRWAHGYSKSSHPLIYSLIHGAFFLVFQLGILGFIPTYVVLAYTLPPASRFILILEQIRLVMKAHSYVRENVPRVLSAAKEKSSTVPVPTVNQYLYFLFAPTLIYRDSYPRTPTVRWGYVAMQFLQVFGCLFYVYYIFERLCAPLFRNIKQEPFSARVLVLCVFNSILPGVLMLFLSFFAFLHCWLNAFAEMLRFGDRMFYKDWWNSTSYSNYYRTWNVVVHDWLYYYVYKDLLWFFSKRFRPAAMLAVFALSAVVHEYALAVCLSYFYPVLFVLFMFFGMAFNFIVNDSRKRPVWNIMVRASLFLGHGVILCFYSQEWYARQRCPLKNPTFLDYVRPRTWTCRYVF
Description: In vitro potency was determined using Acyl coenzyme A:cholesterol acyltransferase in liver microsomes from rats. Further details: species or system Microsome. The method in brief:
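Enzyme source was liver microsomes prepared from chow-fed Sprague-Dawley rats, assayed for ACAT activity by the Billheimer method. IC50 was determined.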
(In general: Liver microsomes are vesicles of endoplasmic reticulum, rich in cytochrome P450 enzymes.)

The test system of the next experiment is Oryctolagus cuniculus. Description: Evaluation for the plasma cholesterol lowering in rabbits at the dose 5 mg/kg. It counts as functional, organism-based. Further details: dose 5 mg/kg. In short, it runs like this:
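Cholesterol-fed New Zealand White rabbits: diet with 0.4% cholesterol and 5% peanut oil for 4 weeks, drug given over the final 3 weeks at a single dose of 5 mg/kg. Read-out is total plasma cholesterol (mg/dL) against untreated controls, mean ± standard deviation, n = 5 per group.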

Experiment [3] addresses T2, Sterol O-acyltransferase 1 (Rattus norvegicus) (UniProt O70536).
T2 sequence (whole entry): T1 sequence (O70536 whole entry)
Conditions: 0.135 uM.

Experiment [4] concerns the target T3, 3-hydroxy-3-methylglutaryl-coenzyme A reductase (Rattus norvegicus) (UniProt P51639).
T3 sequence (whole entry): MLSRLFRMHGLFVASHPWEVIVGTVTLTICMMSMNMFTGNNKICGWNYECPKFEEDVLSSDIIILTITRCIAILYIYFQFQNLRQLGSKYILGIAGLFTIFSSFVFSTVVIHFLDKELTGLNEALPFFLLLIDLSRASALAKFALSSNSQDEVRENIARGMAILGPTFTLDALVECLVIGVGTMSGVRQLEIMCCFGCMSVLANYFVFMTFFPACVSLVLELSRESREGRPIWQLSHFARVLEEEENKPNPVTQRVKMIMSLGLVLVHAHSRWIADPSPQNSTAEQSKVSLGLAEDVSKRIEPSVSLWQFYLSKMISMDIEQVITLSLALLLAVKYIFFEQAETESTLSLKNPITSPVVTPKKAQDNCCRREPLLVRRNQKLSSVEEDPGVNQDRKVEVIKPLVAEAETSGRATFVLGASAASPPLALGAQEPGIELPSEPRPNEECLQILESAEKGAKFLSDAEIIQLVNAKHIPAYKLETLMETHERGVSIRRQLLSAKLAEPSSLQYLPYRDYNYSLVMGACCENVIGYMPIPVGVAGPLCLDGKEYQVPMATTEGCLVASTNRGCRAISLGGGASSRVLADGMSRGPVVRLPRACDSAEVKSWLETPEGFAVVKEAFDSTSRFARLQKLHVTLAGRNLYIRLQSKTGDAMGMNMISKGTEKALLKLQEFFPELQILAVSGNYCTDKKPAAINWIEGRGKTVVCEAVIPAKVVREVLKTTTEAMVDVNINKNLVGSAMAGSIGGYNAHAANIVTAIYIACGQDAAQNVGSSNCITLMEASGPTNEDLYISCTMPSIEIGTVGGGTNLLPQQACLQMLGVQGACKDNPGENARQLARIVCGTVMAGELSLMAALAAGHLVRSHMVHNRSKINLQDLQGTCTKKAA
Description: Dose required for 50 percent inhibition of 3-Hydroxy-3-methylglutaryl coenzyme A reductase in vitro in rats at 100 uM; No effect.

The next experiment deals with Cricetinae gen. sp. Description: Effects on cholesterol absorption in hamsters. It counts as functional, organism-based. Conditions: Cricetulus griseus. In short, it runs like this: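 Cholesterol-fed hamsters received radiolabeled cholesterol in a liquid diet together with the drug, and untreated controls were included. Animals were sacrificed 24 h later. Absorption inhibition was estimated from plasma and liver radioactivity relative to controls. Dose-response studies gave ED50, and chow-fed hamsters were also tested.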

A short description of experiment [5]: Dose required for 50 percent inhibition of lecithin cholesterol acyl transferase in vitro in rats at 300 uM; No effect.
Experiment [6] is described as follows: Dose required for 50 percent inhibition of rat Pancreatic cholesterol esterase in vitro No effect at 300 uM.
The target of experiment [7] is T4, Bile salt-activated lipase (Bos taurus) (UniProt P30122).
T4 sequence (whole entry): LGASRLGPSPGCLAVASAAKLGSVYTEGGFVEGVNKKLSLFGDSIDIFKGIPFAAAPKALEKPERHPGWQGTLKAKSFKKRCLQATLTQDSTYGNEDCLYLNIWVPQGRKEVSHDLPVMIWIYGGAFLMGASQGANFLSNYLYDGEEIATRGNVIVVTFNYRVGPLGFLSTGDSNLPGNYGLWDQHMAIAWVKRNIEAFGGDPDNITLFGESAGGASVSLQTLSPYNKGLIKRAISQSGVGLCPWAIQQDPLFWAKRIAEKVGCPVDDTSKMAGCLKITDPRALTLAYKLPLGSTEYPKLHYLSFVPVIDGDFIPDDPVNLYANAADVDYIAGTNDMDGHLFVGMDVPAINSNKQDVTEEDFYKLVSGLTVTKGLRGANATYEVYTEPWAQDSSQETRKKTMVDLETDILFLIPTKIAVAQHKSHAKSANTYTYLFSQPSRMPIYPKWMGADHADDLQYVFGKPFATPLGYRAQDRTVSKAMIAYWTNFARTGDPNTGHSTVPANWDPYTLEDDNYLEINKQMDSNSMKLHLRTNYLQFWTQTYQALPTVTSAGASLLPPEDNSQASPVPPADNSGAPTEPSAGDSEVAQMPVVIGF
Description: Dose required for 50 percent inhibition of Pancreatic cholesterol esterase in vitro in rats at 300 uM; No effect.

Calls of active or inactive are those of the source. The rule behind the calls is not given here.

What is called inhibition is the drop in the measured response relative to a control, in per cent. As usually defined, the IC50 is the concentration needed to halve the response being measured.

For `CCCCCCCC[C@H](SCCCCCC)C(=O)Nc1c(SC)ccc2ncccc12`, the inhibition result in experiment [1] and in experiment [4] was “inactive” throughout. Further, 135 nM corresponded to half-maximal inhibition in experiment [2] (IC50). The same compound showed a Level in the experiment on Oryctolagus cuniculus of 123 mg/dL. In [3], this compound came in with an inhibition of 50%. Moreover, the Absorption with Cricetinae gen. sp. was determined as 0.24 mg/kg.

Take `CCCCCCCC[C@H](SCCCCCC)C(=O)Nc1c(SC)cc(C)nc1SC`: the inhibition entry in experiment [5], in experiment [6] and in experiment [7] was “inactive” each time. This compound also returned an IC50 in experiment [2] of 22 nM. Moreover, in the experiment on Oryctolagus cuniculus, the Level came out at 98 mg/dL. For the same compound, the Absorption in the experiment on Cricetinae gen. sp. came to 0.009 mg/kg.

Take `CCCCCCCCC(SCCCCCC)C(=O)Nc1c(SC)cc(C)nc1SC` (single isomer, unassigned): the IC50 in [2] turned out to be 160 nM.

Regarding `CCCCCCCC[C@@H](SCCCCCC)C(=O)Nc1c(SC)ccc2ncccc12`, inhibition in [2] was half-maximal at 750 nM (IC50).

(Values after ChEMBL document CHEMBL1127642, “Potent, selective, and systemically-available inhibitors of acyl-coenzyme A:cholesterol acyl transferase (ACAT)” (J Med Chem, 1994).)
